Laboratory results published in ChEMBL document CHEMBL4428062, “Human Toll-like Receptor (TLR) 8-Specific Agonistic Activity in Substituted Pyrimidine-2,4-diamines” (J Med Chem, 2016).
Activity calls are given as the source filed them. The rule behind the calls is not given here.

Experiments:
[1] = target: Toll-like receptor 2 (Homo sapiens) (UniProt O60603); test: Agonist activity at human TLR2 expressed in HEK293 cells assessed as induction of NF-kappaB activity by secreted alkaline phosphatase reporter gene assay; assay type: cell-based
Procedure, shortened: (§1)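 HEK293 reporter lines stably co-transfected with the respective human TLR and an NF-κB/AP-1-driven secreted alkaline phosphatase gene, kept in selection medium. About 10^5 cells/ml were incubated with graded concentrations of stimuli. Supernatant sAP was read spectrophotometrically at 620 nm using a chromogenic substrate in detection medium. EC50 was taken as the arithmetic mean of quadruplicate samples.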

[2] = target: T1, Toll-like receptor 9 (Homo sapiens) (UniProt Q9NR96); test: Agonist activity at human TLR9 expressed in HEK293 cells assessed as induction of NF-kappaB activity by secreted alkaline phosphatase reporter gene assay; assay type: cell-based; procedure, shortened: as §1
T1 sequence (whole entry): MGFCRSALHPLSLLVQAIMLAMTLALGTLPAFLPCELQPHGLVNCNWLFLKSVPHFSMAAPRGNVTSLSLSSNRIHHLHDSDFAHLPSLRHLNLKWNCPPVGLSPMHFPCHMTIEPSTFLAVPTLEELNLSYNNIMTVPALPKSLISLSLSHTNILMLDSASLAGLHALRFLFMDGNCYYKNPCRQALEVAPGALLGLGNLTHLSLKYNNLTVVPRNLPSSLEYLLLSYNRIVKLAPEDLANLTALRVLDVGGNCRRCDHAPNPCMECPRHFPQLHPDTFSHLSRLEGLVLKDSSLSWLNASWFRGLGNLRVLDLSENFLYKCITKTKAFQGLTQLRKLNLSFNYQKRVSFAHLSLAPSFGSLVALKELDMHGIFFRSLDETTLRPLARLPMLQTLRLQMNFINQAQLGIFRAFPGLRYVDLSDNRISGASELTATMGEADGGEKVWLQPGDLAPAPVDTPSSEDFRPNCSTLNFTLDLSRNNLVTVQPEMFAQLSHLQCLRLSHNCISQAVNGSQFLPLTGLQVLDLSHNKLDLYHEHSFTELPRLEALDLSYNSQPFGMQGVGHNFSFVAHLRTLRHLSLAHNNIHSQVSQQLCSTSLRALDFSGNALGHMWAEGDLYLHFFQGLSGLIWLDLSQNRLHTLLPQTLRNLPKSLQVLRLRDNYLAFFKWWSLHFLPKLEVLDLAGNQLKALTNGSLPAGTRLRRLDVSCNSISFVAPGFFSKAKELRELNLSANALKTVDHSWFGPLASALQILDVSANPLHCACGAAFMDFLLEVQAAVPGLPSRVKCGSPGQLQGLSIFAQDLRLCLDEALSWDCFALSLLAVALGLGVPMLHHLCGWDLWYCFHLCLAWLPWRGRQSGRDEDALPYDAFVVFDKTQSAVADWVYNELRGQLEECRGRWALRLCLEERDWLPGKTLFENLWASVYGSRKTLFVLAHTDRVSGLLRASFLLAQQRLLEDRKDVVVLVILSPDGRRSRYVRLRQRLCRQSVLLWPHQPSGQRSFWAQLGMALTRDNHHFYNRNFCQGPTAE

[3] = target: T2, Toll-like receptor 8 (Homo sapiens) (UniProt Q9NR97); test: Agonist activity at TLR8 in human PBMC assessed as induction of IL-1beta levels after 16 hrs by immunoassay
T2 sequence (whole entry): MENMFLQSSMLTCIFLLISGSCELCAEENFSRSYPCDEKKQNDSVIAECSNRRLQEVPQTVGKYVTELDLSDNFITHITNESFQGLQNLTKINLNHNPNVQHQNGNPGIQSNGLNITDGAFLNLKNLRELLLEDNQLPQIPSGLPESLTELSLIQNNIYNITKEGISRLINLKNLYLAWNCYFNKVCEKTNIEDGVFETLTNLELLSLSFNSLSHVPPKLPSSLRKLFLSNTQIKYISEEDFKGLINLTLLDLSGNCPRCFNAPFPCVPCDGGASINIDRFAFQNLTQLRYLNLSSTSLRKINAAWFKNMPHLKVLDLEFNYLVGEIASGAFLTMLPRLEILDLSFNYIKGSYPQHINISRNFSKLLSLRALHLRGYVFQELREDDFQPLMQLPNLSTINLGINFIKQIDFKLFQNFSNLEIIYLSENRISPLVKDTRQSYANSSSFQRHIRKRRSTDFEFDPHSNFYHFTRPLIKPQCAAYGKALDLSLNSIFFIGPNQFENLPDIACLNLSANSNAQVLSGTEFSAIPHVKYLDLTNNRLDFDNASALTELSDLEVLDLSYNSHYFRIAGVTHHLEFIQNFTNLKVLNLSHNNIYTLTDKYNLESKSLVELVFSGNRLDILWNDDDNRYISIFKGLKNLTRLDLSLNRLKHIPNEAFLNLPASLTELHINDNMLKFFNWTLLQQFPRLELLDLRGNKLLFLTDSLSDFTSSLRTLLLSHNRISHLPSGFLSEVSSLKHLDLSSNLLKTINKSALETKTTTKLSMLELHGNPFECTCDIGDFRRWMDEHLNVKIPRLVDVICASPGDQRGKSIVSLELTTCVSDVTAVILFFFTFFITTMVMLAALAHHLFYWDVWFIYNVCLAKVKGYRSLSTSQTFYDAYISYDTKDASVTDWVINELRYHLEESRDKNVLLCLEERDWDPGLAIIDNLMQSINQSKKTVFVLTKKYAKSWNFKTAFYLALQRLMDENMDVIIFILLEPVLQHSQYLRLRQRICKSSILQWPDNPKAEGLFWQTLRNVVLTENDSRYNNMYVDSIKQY
Procedure, shortened: (§2)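 Freshly isolated human PBMC from venipuncture blood (informed consent), 10^5 cells/well, stimulated 16 h with graded concentrations of compound. Supernatants collected by centrifugation and cytokines quantified in duplicate with a multiplexed cytokine/chemokine magnetic bead array.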

[4] = target: T2, Toll-like receptor 8 (Homo sapiens); test: Agonist activity at TLR8 in human monocytes assessed as upregulation of CD80 after 16 hrs by flow cytometry; assay type: cell-based
Procedure, shortened: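 Heparin-anticoagulated healthy-donor whole blood added to serial compound dilutions, 37 °C for 16 h, DMSO negative control. Stained with CD14-FITC, CD40-APC, CD80-PE-Cy7 and CD86-V450 (2.5 µg each, 4 °C, dark, 60 min). Erythrocytes lysed, leukocytes fixed, washed, then flow cytometry on 200,000 gated events. Monocytes gated as CD14+, CD80 read as MFI, means of duplicates.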

Toll-like receptor 8 = target: T3, Toll-like receptor 8 (Homo sapiens, UniProt Q9NR97); test: Agonist activity at TLR8 in human PBMC assessed as increase in TNF-alpha production after 16 hrs by immunoassay; procedure, shortened: as §2
T3 sequence (Q9NR97 whole entry): T2 sequence (whole entry)

Chain of Toll-like receptor 2 (Homo sapiens) (O60603 whole entry): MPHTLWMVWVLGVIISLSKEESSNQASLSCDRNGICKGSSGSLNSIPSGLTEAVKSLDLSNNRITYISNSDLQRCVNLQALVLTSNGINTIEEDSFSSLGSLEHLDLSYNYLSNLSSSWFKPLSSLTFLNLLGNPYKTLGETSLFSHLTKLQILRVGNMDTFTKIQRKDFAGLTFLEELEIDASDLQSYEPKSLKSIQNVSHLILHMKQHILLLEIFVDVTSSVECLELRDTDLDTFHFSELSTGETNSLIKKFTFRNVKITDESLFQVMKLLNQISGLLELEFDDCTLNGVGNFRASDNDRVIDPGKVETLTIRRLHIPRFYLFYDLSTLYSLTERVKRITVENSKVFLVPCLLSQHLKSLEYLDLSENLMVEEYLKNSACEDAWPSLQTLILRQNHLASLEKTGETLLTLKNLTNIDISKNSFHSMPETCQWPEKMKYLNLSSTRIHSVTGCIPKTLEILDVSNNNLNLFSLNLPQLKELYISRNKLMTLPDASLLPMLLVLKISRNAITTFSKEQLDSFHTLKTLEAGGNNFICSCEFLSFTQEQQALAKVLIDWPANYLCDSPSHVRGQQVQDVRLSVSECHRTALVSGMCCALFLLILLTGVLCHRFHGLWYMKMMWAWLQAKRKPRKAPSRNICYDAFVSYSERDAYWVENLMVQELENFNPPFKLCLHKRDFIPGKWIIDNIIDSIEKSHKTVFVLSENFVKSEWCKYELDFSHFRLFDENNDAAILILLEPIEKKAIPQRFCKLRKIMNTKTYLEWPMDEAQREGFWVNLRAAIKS

In the case of `CCCCNc1nc(N)nc(-c2ccccc2)c1CCCCN`, the Activity [1] is reported as “inactive”, the Activity [2] is reported as “inactive” and the Activity [3] is reported as “inactive”.

In the case of `CCCCNc1nc(N)nc(C)c1I`, the Activity [1] is reported as “inactive”, the Activity [2] is reported as “inactive” and the Activity [3] is reported as “Active”. The Activity [4] was 5 µM.

`CCCCNc1cc(-c2ccccc2)nc(N)n1` was tested, and the Activity [1] was “inactive”, the Activity [2] was “inactive” and the Activity [3] was “inactive”.

`CCCCCn1c(N)nc2c(C)cccc21` was tested, and the Activity [1] was “inactive”, the Activity [2] was “inactive” and the Activity [3] was “Active”. It also gave an Activity [4] of 14 µM.

`CCCCNc1nc(N)nc(C)c1CCCCN` was tested, and the Activity [1] was “inactive”, the Activity [2] was “inactive” and the EC50 (Toll-like receptor 8) was 9.26 µM. For the same compound, the Activity [3] was “inactive” and the Activity [4] was 1.5 µM.
